The values that follow come from article PMC10951545 (Heliyon, 2024).

Each structure is given as a SMILES string. Where a SMILES comes first, the peptide text is derived from it. Bridges are numbered along the chain shown (N, C = ends). [ ]: non-standard residue; d: D form. The star is where a group is joined. X1 = CC[C@H](C)CCCCC(=O)*; Dab = NCC[C@H](N)C(=O)O

One series can be described thus: Complications. The conditions noted are these: number of patients (%). Format: in vivo. An outline of the steps:
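ICU patients with severe pulmonary infection were given IV polymyxin B sulfate as an approx. 1 h drip (loading 15,000 U/Kg, then 20,000 U/Kg/d in two doses), either alone or with CVVH (35 ml/kg/h, blood flow 200 ml/min). The incidence of skin pigmentation, nephrotoxicity and 28-day mortality was recorded per group, and the groups were compared.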

Series [1] relates to ventilator-associated pneumonia caused by multidrug-resistant bacteria. In words: Evaluation of clinical efficacy. Format: in vivo, patients. The conditions noted are these: control group (polymyxin B alone), n = 28.
Where [2] appears, read: control group (polymyxin B alone), n = 28.
[3] abbreviates: observation group (polymyxin B + CRRT), n = 7.

For `CC[C@H](C)CCCCC(=O)N[C@@H](CCN)C(=O)N[C@H](C(=O)N[C@@H](CCN)C(=O)N[C@H]1CCNC(=O)[C@H]([C@@H](C)O)NC(=O)[C@H](CCN)NC(=O)[C@H](CCN)NC(=O)[C@H](CC(C)C)NC(=O)[C@@H](Cc2ccccc2)NC(=O)[C@H](CCN)NC1=O)[C@@H](C)O` [polymyxin B] (X1-[Dab]T[Dab][Dab][Dab][dF]L[Dab][Dab]T; lactam 4-C), in “Complications” (setting [2]), the 28-day mortality is 8 (28.57), the Nephrotoxicity is 6 (21.43) and the Skin pigmentation is listed as 3 (10.71). Further, in “Complications” (setting [3]), the 28-day mortality was 4 (57.14), the Nephrotoxicity is reported as 1 (14.29) and the Skin pigmentation is 2 (28.57). The compound further came in with a response rate in series [1] of 50.00%.
